# Source: ChEMBL document CHEMBL1140884, “Oligodeoxyribonucleotide-based antagonists for Toll-like receptors 7 and 9” (2009)
# The source made the active and inactive calls. The calls are words filed in the database; no cut-off is given here.
# Columns and labels:
# Assay type in all cases: functional, cell-based
# [1] = molecular target: T1, Toll-like receptor 9 (Mus musculus) (UniProt Q9EQU3); assay: Agonist activity at mouse TLR9 expressed in HEK293 cells assessed as activation of NF-kappaB at 10 ug/mL by SEAP reporter gene assay
# T1 sequence (whole entry): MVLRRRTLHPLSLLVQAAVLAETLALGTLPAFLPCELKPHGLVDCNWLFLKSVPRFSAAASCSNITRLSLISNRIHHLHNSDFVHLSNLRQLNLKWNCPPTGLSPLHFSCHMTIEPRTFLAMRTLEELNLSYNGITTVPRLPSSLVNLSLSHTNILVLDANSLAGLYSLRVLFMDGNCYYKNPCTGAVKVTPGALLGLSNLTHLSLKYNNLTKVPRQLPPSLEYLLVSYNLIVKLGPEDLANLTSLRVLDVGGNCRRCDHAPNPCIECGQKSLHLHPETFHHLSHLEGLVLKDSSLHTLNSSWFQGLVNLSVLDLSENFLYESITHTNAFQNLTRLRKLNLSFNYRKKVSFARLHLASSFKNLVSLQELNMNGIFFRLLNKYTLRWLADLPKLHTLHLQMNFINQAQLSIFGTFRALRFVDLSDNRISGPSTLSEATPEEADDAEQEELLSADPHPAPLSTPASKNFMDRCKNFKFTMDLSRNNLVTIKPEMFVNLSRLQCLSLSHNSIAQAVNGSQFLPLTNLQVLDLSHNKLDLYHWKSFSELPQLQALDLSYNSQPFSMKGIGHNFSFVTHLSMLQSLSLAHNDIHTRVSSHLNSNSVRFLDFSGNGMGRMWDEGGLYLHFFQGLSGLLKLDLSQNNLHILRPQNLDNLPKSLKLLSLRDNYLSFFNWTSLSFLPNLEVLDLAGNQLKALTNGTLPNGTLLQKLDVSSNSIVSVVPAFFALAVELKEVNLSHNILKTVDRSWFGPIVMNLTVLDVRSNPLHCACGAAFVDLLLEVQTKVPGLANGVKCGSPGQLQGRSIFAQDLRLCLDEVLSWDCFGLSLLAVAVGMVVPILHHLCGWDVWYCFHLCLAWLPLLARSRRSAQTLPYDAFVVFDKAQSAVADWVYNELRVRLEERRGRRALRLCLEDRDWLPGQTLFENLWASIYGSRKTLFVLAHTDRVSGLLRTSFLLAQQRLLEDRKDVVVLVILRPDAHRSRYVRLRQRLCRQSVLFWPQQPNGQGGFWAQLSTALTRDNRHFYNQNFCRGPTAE
# How it was run: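 HEK293 cells stably expressing mouse TLR9 were transiently transfected with a SEAP reporter for 6 h. Compounds were added at 10 µg/mL for 18 h. SEAP was read with Quanti-Blue substrate and expressed as fold change in NF-κB activity.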
# [2] = molecular target: T1, Toll-like receptor 9 (Mus musculus); assay: Antagonist activity at TLR9 in mouse J774 cells assessed as inhibition of 5'-TCTGACRTTCT-X-TCTTRCAGTCT-3'-induced NF-kappaB activation pretreated for 1 hr
# How it was run: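 J774 cells at 5×10^6 cells/well were preincubated with antagonist for 1 h. Agonist was then added: TLR9 agonist 1 µg/mL, an RNA-based TLR7/8 agonist, or LPS 100 ng/mL. Antagonist was used at 5–40 µg/mL or at the indicated agonist ratios. Nuclear extracts were taken 1 h after agonist and analysed by EMSA.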
# [3] = molecular target: T1, Toll-like receptor 9 (Mus musculus); assay: Agonist activity at TLR9 in mouse J774 cells assessed as of NF-kappaB activation
# How it was run: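 Murine J774 macrophages grown in DMEM with 10% FBS and plated at 5×10^6 cells/well. Nuclear extracts taken 1 h after agonist addition. NF-κB detected by EMSA on native polyacrylamide gels with autoradiography.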
# [4] = molecular target: T1, Toll-like receptor 9 (Mus musculus); assay: Antagonist activity at mouse TLR9 expressed in HEK293 cells assessed as inhibition of 5'-CTATCTGACGTTCTCTGT-3'-induced NF-kappaB activation by SEAP reporter gene assay
# How it was run: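 Mouse TLR9-HEK293 cells were transfected with a SEAP reporter for 6 h. They were then stimulated for 18 h with agonist (0.25 or 0.5 µg/mL) plus increasing antagonist concentrations or set agonist:antagonist ratios. Quanti-Blue read-out, reported as % NF-κB activity with agonist alone as 100%.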
Activity [1],Activity [2],Activity [3],Activity [4],SMILES
Active,–,–,–,Cc1cn([C@H]2C[C@H](OP(=O)(S)OC[C@H]3O[C@@H](n4ccc(N)nc4=O)C[C@@H]3OP(=O)(S)OC[C@H]3O[C@@H](n4cc(C)c(=O)[nH]c4=O)C[C@@H]3OP(=O)(S)OC[C@H]3O[C@@H](n4cnc5c(=O)[nH]c(N)nc54)C[C@@H]3OP(=O)(S)OC[C@H]3O[C@@H](n4cc(C)c(=O)[nH]c4=O)C[C@@H]3O)[C@@H](COP(=O)(S)O[C@H]3C[C@H](n4ccc(N)nc4=O)O[C@@H]3COP(=O)(S)O[C@H]3C[C@H](n4cc(C)c(=O)[nH]c4=O)O[C@@H]3COP(=O)(S)O[C@H]3C[C@H](n4cc(C)c(=O)[nH]c4=O)O[C@@H]3COP(=O)(S)O[C@H]3C[C@H](n4cnc5c(=O)[nH]c(N)nc54)O[C@@H]3COP(=O)(S)O[C@H]3C[C@H](n4ccc(N)nc4=O)O[C@@H]3COP(=O)(S)O[C@H]3C[C@H](n4cc(C)c(=O)[nH]c4=O)O[C@@H]3COP(=O)(S)O[C@H]3C[C@H](n4cnc5c(=O)[nH]c(N)nc54)O[C@@H]3COP(=O)(S)O[C@H]3C[C@H](n4cc(C)c(=O)[nH]c4=O)O[C@@H]3COP(=O)(S)O[C@H]3C[C@H](n4ccc(N)nc4=O)O[C@@H]3COP(=O)(S)O[C@H]3C[C@H](n4cc(C)c(=O)[nH]c4=O)O[C@@H]3COP(=O)(S)O[C@H]3C[C@H](n4cnc5c(N)ncnc54)O[C@@H]3COP(=O)(S)O[C@H]3C[C@H](n4cc(C)c(=O)[nH]c4=O)O[C@@H]3COP(=O)(S)O[C@@H]3C[C@@H](n4ccc(N)nc4=O)O[C@H]3CO)O2)c(=O)[nH]c1=O (some centres not stated)
inactive,inactive,inactive,–,CO[C@@H]1[C@H](OP(=O)(S)OC[C@H]2O[C@@H](n3ccc(N)nc3=O)C[C@@H]2OP(=O)(S)OC[C@H]2O[C@@H](n3ccc(N)nc3=O)C[C@@H]2OP(=O)(S)OC[C@H]2O[C@@H](n3cc(C)c(=O)[nH]c3=O)C[C@@H]2OP(=O)(S)OC[C@H]2O[C@@H](n3cc(C)c(=O)[nH]c3=O)C[C@@H]2OP(=O)(S)OC[C@H]2O[C@@H](n3ccc(N)nc3=O)C[C@@H]2OP(=O)(S)OC[C@H]2O[C@@H](n3cc(C)c(=O)[nH]c3=O)C[C@@H]2OP(=O)(S)OC[C@H]2O[C@@H](n3ccc(N)nc3=O)C[C@@H]2OP(=O)(S)OC[C@H]2O[C@@H](n3cc(C)c(=O)[nH]c3=O)C[C@@H]2OP(=O)(S)OC[C@H]2O[C@@H](n3cnc4c(=O)[nH]c(N)nc43)C[C@@H]2OP(=O)(S)OC[C@H]2O[C@@H](n3cc(C)c(=O)[nH]c3=O)C[C@@H]2O)[C@@H](COP(=O)(S)O[C@H]2[C@@H](OC)[C@H](n3cnc4c(=O)[nH]c(N)nc43)O[C@@H]2COP(=O)(S)O[C@H]2C[C@H](n3cc(C)c(=O)[nH]c3=O)O[C@@H]2COP(=O)(S)O[C@H]2C[C@H](n3ccc(N)nc3=O)O[C@@H]2COP(=O)(S)O[C@H]2C[C@H](n3cc(C)c(=O)[nH]c3=O)O[C@@H]2COP(=O)(S)O[C@H]2C[C@H](n3cnc4c(N)ncnc43)O[C@@H]2COP(=O)(S)O[C@H]2C[C@H](n3cc(C)c(=O)[nH]c3=O)O[C@@H]2COP(=O)(S)O[C@@H]2C[C@@H](n3ccc(N)nc3=O)O[C@H]2CO)O[C@H]1n1cnc2c(N)ncnc21 (some centres not stated)
Active,–,–,–,CO[C@@H]1[C@H](OP(=O)(S)OC[C@H]2O[C@@H](n3ccc(N)nc3=O)C[C@@H]2OP(=O)(S)OC[C@H]2O[C@@H](n3cc(C)c(=O)[nH]c3=O)C[C@@H]2OP(=O)(S)OC[C@H]2O[C@@H](n3ccc(N)nc3=O)C[C@@H]2OP(=O)(S)OC[C@H]2O[C@@H](n3cc(C)c(=O)[nH]c3=O)C[C@@H]2OP(=O)(S)OC[C@H]2O[C@@H](n3cnc4c(=O)[nH]c(N)nc43)C[C@@H]2OP(=O)(S)OC[C@H]2O[C@@H](n3cc(C)c(=O)[nH]c3=O)C[C@@H]2O)[C@@H](COP(=O)(S)O[C@H]2[C@@H](OC)[C@H](n3ccc(=O)[nH]c3=O)O[C@@H]2COP(=O)(S)O[C@H]2C[C@H](n3cnc4c(=O)[nH]c(N)nc43)O[C@@H]2COP(=O)(S)O[C@H]2C[C@H](n3ccc(N)nc3=O)O[C@@H]2COP(=O)(S)O[C@H]2C[C@H](n3cnc4c(N)ncnc43)O[C@@H]2COP(=O)(S)O[C@H]2C[C@H](n3cnc4c(=O)[nH]c(N)nc43)O[C@@H]2COP(=O)(S)O[C@H]2C[C@H](n3cc(C)c(=O)[nH]c3=O)O[C@@H]2COP(=O)(S)O[C@H]2C[C@H](n3ccc(N)nc3=O)O[C@@H]2COP(=O)(S)O[C@H]2C[C@H](n3cc(C)c(=O)[nH]c3=O)O[C@@H]2COP(=O)(S)O[C@H]2C[C@H](n3cnc4c(N)ncnc43)O[C@@H]2COP(=O)(S)O[C@H]2C[C@H](n3cc(C)c(=O)[nH]c3=O)O[C@@H]2COP(=O)(S)O[C@@H]2C[C@@H](n3ccc(N)nc3=O)O[C@H]2CO)O[C@H]1n1ccc(=O)[nH]c1=O (some centres not stated)
Active,–,–,inactive,Cc1cn([C@@H]2O[C@H](COP(=O)(S)O[C@H]3C[C@H](n4ccc(N)nc4=O)O[C@@H]3COP(=O)(S)O[C@H]3C[C@H](n4cc(C)c(=O)[nH]c4=O)O[C@@H]3COP(=O)(S)O[C@H]3C[C@H](n4ccc(N)nc4=O)O[C@@H]3COP(=O)(S)O[C@H]3C[C@H](n4cc(C)c(=O)[nH]c4=O)O[C@@H]3COP(=O)(S)O[C@H]3C[C@H](n4cc(C)c(=O)[nH]c4=O)O[C@@H]3COP(=O)(S)O[C@H]3C[C@H](n4cnc5c(=O)[nH]c(N)nc54)O[C@@H]3COP(=O)(S)O[C@H]3C[C@H](n4ccc(N)nc4=O)O[C@@H]3COP(=O)(S)O[C@H]3C[C@H](n4cnc5c(N)ncnc54)O[C@@H]3COP(=O)(S)O[C@H]3C[C@H](n4cnc5c(=O)[nH]c(N)nc54)O[C@@H]3COP(=O)(S)O[C@H]3C[C@H](n4cc(C)c(=O)[nH]c4=O)O[C@@H]3COP(=O)(S)O[C@H]3C[C@H](n4ccc(N)nc4=O)O[C@@H]3COP(=O)(S)O[C@H]3C[C@H](n4cc(C)c(=O)[nH]c4=O)O[C@@H]3COP(=O)(S)O[C@H]3C[C@H](n4cnc5c(N)ncnc54)O[C@@H]3COP(=O)(S)O[C@H]3C[C@H](n4cc(C)c(=O)[nH]c4=O)O[C@@H]3COP(=O)(S)O[C@@H]3C[C@@H](n4ccc(N)nc4=O)O[C@H]3CO)[C@@H](OP(=O)(S)OC[C@H]3O[C@@H](n4cnc5c(=O)[nH]c(N)nc54)C[C@@H]3OP(=O)(S)OC[C@H]3O[C@@H](n4cc(C)c(=O)[nH]c4=O)C[C@@H]3O)[C@H]2O)c(=O)[nH]c1=O (some centres not stated)
